Results gathered from unrelated publications.
Protocols differ between the studies behind these lines.
Effect on: binding
tspO A138F: tspO (Cereibacter sphaeroides, UniProt Q9RFC8, A138F)
CREBBP bromodomain: CREB-binding protein, bromodomain (CREBBP, Homo sapiens, UniProt Q92793)
PIK3CG: Phosphatidylinositol 4,5-bisphosphate 3-kinase catalytic subunit gamma isoform (PIK3CG, Homo sapiens, UniProt P48736)

`C=CC1=C(C)C2=Cc3c(C=C)c(C)c4[n]3[Fe]([Cl])[n]3c(c(C)c(CCC(=O)O)c3=CC3=NC(=C4)C(C)=C3CCC(=O)O)=CC1=N2` has a Kd of 0.7 µM (tspO A138F; fluorescence).
`Cn1cc(C(=O)Nc2cccc(C(=O)O)c2)ccc1=O` has a Kd of 4.1 µM (CREBBP bromodomain; competition with immobilised ligand).
The Kd of `CC1=C(/C=C/C(C)=C/C=C/C(C)=C/C=O)C(C)(C)CCC1` is reported as 0.104 µM (Cellular retinoic acid-binding protein 2 (CRABP2, Homo sapiens, UniProt P29373, L122E/R133K); fluorescence).
The Kd of `Cc1cc(/N=N/c2ccc(S(=O)(=O)O)cc2)ccc1O` is reported as 76 µM (CREBBP bromodomain; fluorescence).
`CCC(=O)N1CCC(C(=O)N(C)CC(=O)N2CCN(c3nc(-c4cnc(N)nc4C(F)F)nc(N4CCOCC4)n3)CC2)CC1` gave a Kd of 0.016 µM (PIK3CG; competition with immobilised ligand).
`CCCc1cc(N=Nc2cc(S(=O)(=O)O)c(C)cc2C)ccc1O` gave a Kd of 97 µM (CREBBP bromodomain; fluorescence).
`CCC(=O)N1CCC(C(=O)NCC(=O)N2CCN(c3nc(-c4cnc(N)nc4C(F)F)nc(N4CCOCC4)n3)CC2)CC1` gave a Kd of 0.0013 µM (PIK3CG; competition with immobilised ligand).
`Cc1cc2nc3c(=O)[nH]c(=O)nc-3n(C[C@H](O)[C@H](O)[C@H](O)CO)c2cc1C` gave a Kd of 0.127 µM (Riboflavin-binding protein (Gallus gallus, UniProt P02752); ITC).
The Kd of `C=CC1=C(C)c2cc3[nH]c(cc4nc(cc5[nH]c(cc1n2)c(C)c5CCC(=O)O)C(CCC(=O)O)=C4C)c(C)c3C=C` is reported as 0.7 µM (tspO A138F; fluorescence).
With `Nc1nc2c(ncn2[C@@H]2O[C@H](COP(=O)(O)OP(=O)(O)O)[C@@H](OP(=O)(O)OP(=O)(O)O)[C@H]2O)c(=O)[nH]1` the Kd was 130 µM (Dihydrofolate synthase/folylpolyglutamate synthase (Escherichia coli, UniProt P08192); ITC).
With `Cn1nnc2ccc(NC(=O)c3cccc(C(=O)O)c3)cc21` the Kd was 17 µM (CREBBP bromodomain; competition with immobilised ligand).
`OC[C@H]1OC(O)[C@H](O)[C@@H](O)[C@@H]1O` (stereo partly drawn) has a Kd of 3.26 µM (Nucleolar RNA helicase 2 (Homo sapiens, UniProt Q9NR30); MST).
